Only some compounds are listed: those with a hit (about 1.8% of all), similar ones and a draw of the others.
M5 ag: CHRM5 agonism in calcium assay | 360,000 compounds, 0.19% hits | CHO-K1 hM5 cells, Fluo-8 calcium fluorescence; 0% DMSO wells, 100% maximal acetylcholine response | activation, % at 3 µM;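 active = activation above the run's mean over test compounds plus 3 SD, cut at about 23% in these data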;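 note: signal is peak over basal fluorescence ratio across the kinetic read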
Target sequence (P08912 whole entry, looked up): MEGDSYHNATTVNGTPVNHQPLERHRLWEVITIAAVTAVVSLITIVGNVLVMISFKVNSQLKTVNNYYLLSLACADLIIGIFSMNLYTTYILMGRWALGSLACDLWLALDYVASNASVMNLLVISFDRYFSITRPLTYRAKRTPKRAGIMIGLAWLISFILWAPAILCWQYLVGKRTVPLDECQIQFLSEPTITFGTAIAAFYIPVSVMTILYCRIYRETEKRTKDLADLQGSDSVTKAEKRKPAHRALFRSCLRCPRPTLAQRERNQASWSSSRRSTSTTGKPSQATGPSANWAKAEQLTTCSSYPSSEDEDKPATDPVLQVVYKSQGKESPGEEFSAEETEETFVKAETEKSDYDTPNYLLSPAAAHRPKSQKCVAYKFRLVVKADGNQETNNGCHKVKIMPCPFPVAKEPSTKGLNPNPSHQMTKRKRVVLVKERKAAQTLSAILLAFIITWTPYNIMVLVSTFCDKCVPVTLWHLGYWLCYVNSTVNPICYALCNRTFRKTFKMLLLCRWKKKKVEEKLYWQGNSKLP
CHRM4 agonist: CHRM4 agonism in calcium assay; P08173; activation, % at 3 µM; CHO-K1 hM4/Gqi5, Fluo-8 calcium fluorescence; vehicle 0%, full acetylcholine response 100%; 360,000 compounds, 0.14% hits; AID 624127;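 active = activation above the run mean over all test wells plus 3 SD, cut at about 32% in these data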;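 note: peak over basal fluorescence ratio per well then scaled between controls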
M4 PAM: CHRM4 positive allosteric modulation | P08173 | CHO-K1 hM4/Gqi5, Fluo-8 calcium fluorescence, ACh EC20; 0% = ACh EC20, 100% = maximal ACh | activation, % at 3 µM | 360,000 compounds, 0.4% hits | AID 624126;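 active = activation above its plate's cutoff, the mean activation of sample wells plus 3 SD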
CHRM5 antagonist: CHRM5 antagonism in calcium assay | 360,000 compounds, 0.59% hits | inhibition, % at 3 µM | CHO-hM5 cells, Fluo-8 calcium fluorescence, ACh EC80;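 active = inhibition above a per-plate cutoff, the mean of that plate's test compounds plus 3 SD, cut at about 27% in these data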
M5 PAM: potentiates acetylcholine response at human M5 receptor. P08912. CHO-K1 hM5, Fluo-8 calcium, ACh EC20 PAM; 0% = ACh EC20, 100% = ACh EC100. activation, % at 3 µM. 360,000 compounds, 0.3% hits. AID 624038;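 active = activation above the run cutoff, the mean activation of all test compounds plus 3 SD, cut at about 18% in these data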
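System: CHO-K1 hM5 cells. Reagent: acetylcholine, EC20 level. Compound dosing: single dose, 3 µM nominal final test concentration. Timing: Post-acetylcholine fluorescence recording 140 s. Detection: Fluo-8 calcium fluorescence. Read-out: % activation, ACh-normalized. Benchmarks: ACh EC20 and EC100 wells. Repeats: singlicate, one well per test compound.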
CHRM4 antagonist: CHRM4 antagonism in calcium assay. CHO-hM4 cells, ACh EC80, Fluo-8 calcium fluorescence. inhibition, % at 3 µM. P08173. AID 624125. 360,000 compounds, 0.73% hits;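 active = inhibition above its plate's cutoff, the mean inhibition of sample wells plus 3 SD, cut at about 27% in these data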
Hits are given with their value; n = inactive; ! = repeats disagree.

SMILES | M5 ag | CHRM4 agonist | M4 PAM | CHRM5 antagonist | M5 PAM | CHRM4 antagonist
COc1ccc(C(CNc2ccc(S(=O)(=O)N3CCCC3)cc2[N+](=O)[O-])N2CCCC2)cc1 (stereo not given) | n | n | n | 32 | n | n
CN(CC(=O)Nc1ccc(C#N)cc1)Cc1ccc(Cl)c(Cl)c1 | n | n | n | n | n | 43.0
CN(C)CCOc1ccc2c(c1)Sc1ccccc1CC2=O | n | n | n | n | n | n
O=C(Nc1ccc(-c2nc3ccccc3s2)c(O)c1)C1=COCCO1 | n | n | n | n | n | n
Cc1nnc(NC(=O)CSc2nc3ccccc3o2)s1 | n | n | 32 | n | n | n
Cc1noc(C)c1C(=O)Nc1nnc(-c2ccccc2)s1 | n | n | n | n | n | n
CN(C)CCNc1oc(COc2cccc(Cl)c2)nc1C#N | n | n | n | n | n | n
COC(=O)c1cc(S(=O)(=O)Nc2ccc(C)cn2)c[nH]1 | n | n | n | 27.4 | n | n
O=C(CNC(=O)c1nc[nH]c1C(=O)N1CCNCC1)OCc1ccccc1 | n | n | n | n | n | n
CCOC(=O)c1sc(NC(=O)Nc2ccccc2)cc1C | n | n | n | 46 | n | n
O=c1oc2c3c4c(cc2c(C(F)(F)F)c1CCN1CCOCC1)CCCN4CCC3 | n | n | n | n | n | 29
CN(C)CCN(Cc1cccs1)c1ccccn1 | n | n | n | n | n | 27
O=C(Nc1ccccc1N1CCCC1)C1CCCO1 (stereo not given) | n | n | n | n | n | n
Cc1nc(S(=O)(=O)N2CCN(C3c4ccccc4-c4ccccc43)CC2)cn1C | n | n | n | n | n | n
C=CCn1nc(-c2ccccc2)cc1C(=O)OCC | n | n | n | n | 21.5 | n
NS(=O)(=O)c1ccc(CCNC(=O)Cc2ccc(S(=O)(=O)N3CCOCC3)s2)cc1 | n | n | n | n | n | n
CCNc1nc(=S)nc(NC(C)C)[nH]1 | n | n | n | n | 18 | n
COc1ccc(CC(=O)Nc2cccc(-c3nnc(-c4cccc(C)c4)o3)c2)cc1OC | n | n | n | 36 | n | n
Cc1n[nH]c(C)c1N1C(=O)c2cccc3c(N4CCCCCC4)ccc(c23)C1=O | 76 | 85 | n | 54 | n | 41
COC(=O)c1c(-c2cccc(OC)c2)csc1N | n | n | n | n | n | n
Cc1cc(Cn2nc(C(=O)NCC3CC3)cc2-c2ccccc2)on1 | n | n | n | n | n | n
CC(=NNc1nc2ccccc2o1)c1ncccn1 | n | n | n | 51 | n | 58
N/C(=N\NC(=O)c1cccc(F)c1)c1cc2ccccc2oc1=O | n | n | 28 | n | n | n
CC(=O)Nc1ccc(N2C(=O)c3cccc4c(O)ccc(c34)C2=O)cc1 | 64 | 147 | n | 28 | n | 29
S=c1[nH]nc(-c2ccncc2)n1/N=C/c1cn(-c2ccccc2)nc1-c1ccccc1 | n | n | n | n | 23 | n
SMILES | M5 ag | CHRM4 agonist | M4 PAM | CHRM5 antagonist | M5 PAM | CHRM4 antagonist
Cc1cccc(C)c1NC(=O)C(c1ccnc2ccccc12)N1CCN(CCN(C)C)CC1 (stereo not given) | n | n | n | n | n | n
Cc1cc(C)cc(C(=O)NCCCN2CCOCC2)c1 | n | n | n | n | n | n
CN(C)CCOC1c2ccccc2CCc2ccc3ccccc3c21 (stereo not given) | n | n | n | 33 | n | n
C(#Cc1ccccc1)C[N+]1(CC#Cc2ccccc2)CCCCC1 | n | n | n | 42.8 | n | 32.6
CN(CC/C=C1/c2ccccc2CSc2ccccc21)CCCO | n | n | n | 44.4 | n | 64.8
Cc1ccc(S(=O)(=O)Oc2ccc(/C=C(/NC(=O)c3ccccc3)C(=O)Nc3ccccc3)cc2)cc1 | n | n | n | n | n | 28.1
CCCCn1c(SCC(=O)NC2CC2)nc2cc(C(=O)OC)ccc2c1=O | n | n | n | n | n | n
CCn1nc(C(=O)OCC(=O)N2CC(=O)Nc3ccccc32)c2ccccc2c1=O | n | n | 23 | n | n | n
C[C@@H]1CN([C@@H](C)CO)C(=O)CCCn2nncc2CO[C@@H]1CN(C)S(=O)(=O)c1cccc(F)c1 | n | n | n | n | n | n
CC1(C(=O)NCC2CC2)CCN1C(=O)C1(c2ccccc2)CC1 (stereo not given) | n | n | n | n | n | n
CC(C)CNc1ncnc2c1ncn2[C@H]1CN(Cc2cccs2)C[C@@H](CO)O1 | n | n | n | n | n | n
Cc1sc2nc(CN3CCCC3)nc(N3CCC(C(N)=O)CC3)c2c1C | n | n | 31 | n | n | n
O=C(O)c1cc(S(=O)(=O)N2CCN(C(=O)c3ccco3)CC2)c(Cl)cc1Cl | n | n | 14 | n | n | n
N/C(=N\OC(=O)CSc1ccccc1)c1ccccn1 | n | n | 21.2 | n | n | n
Cc1cccc(C(=O)NCC(=O)NC(C)c2ccc(-n3ccnc3)cc2)c1 (stereo not given) | n | n | n | n | n | n
COCCn1c2nc(=O)n(-c3ccccc3)c(=O)c-2nc2ccccc21 | 28 | 65 | n | n | n | n
CCOc1ccc(CCN2C(=S)N([C@@H](CC(C)C)CN3CCC[C@@H]3CN3C(=S)NC[C@@H]3Cc3ccccc3)C[C@@H]2Cc2ccc(O)cc2)cc1 | n | n | n | n | n | n
COC(=O)c1cc(Br)c(=O)n(-c2nccs2)c1 | n | n | 28.1 | n | n | n
Cc1sc2nc(C3CC3)nc(N3CCN(C(=O)c4ccccc4F)CC3)c2c1C | n | n | n | n | n | n
O=C(c1ccco1)N1CCN(S(=O)(=O)c2cc(Cl)ccc2Cl)CC1 | n | n | n | n | n | n
Cc1ccccc1N(Cc1cc(=O)[nH]c2ccccc12)C(=O)C(C)C | n | n | n | n | n | n
CCCC(O)(CCN1CCOCC1)c1ccc(Cl)cc1 (stereo not given) | n | n | n | n | n | n
CN(CCc1ccccn1)C(=O)CCC1CCCN(C(=O)c2n[nH]c3c2CCCC3)C1 (stereo not given) | n | n | n | n | n | n
O=C(Nc1cccc(C(=O)O)c1)/C(=C\c1ccc2c(c1)OCO2)NC(=O)c1ccccc1Br | n | n | n | n | n | n
CC1=CC(C)(C)NC(=S)N1c1cccc2cc(S(=O)(=O)O)ccc12 | n | n | n | 27 | n | n
N#Cc1ccc(NC(=O)Nc2cccc(C#N)c2)cc1 | n | n | n | 31.9 | n | n
O=C(CCC1CCCC1)NCc1cccs1 | n | n | 19.9 | n | n | n
